EBNA-1 inhibitor – blocks EBNA-1 binding to DNA; EBNA-1 DNA binding, fluorescence polarization; inhibition, % at 14.8 µM; 300,000 tested, 0.34% active; AID 1950; in the data active = inhibition above about 28%
UBC13 inh – human UBC13 polyubiquitination inhibition. inhibition, % at 20 µM. AID 485273. P61088. UBC13 polyubiquitin chain formation, TR-FRET. 330,000 tested, 0.47% active; in the data active = inhibition above about 45%, passing the limit was not always enough
Apaf1 inhib – human Apaf-1 inhibition; reconstituted apoptosome caspase-3 activity, DEVD-Rh110 fluorescence; inhibition, % at 20 µM; 330,000 tested, 0.71% active; AID 489030; active = inhibition of at least 40% at 20 µM
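detection = Rh110 fluorescence intensity | test system = biochemical Apaf-1 apoptosome reconstitution | also added = cytochrome c and DEVD-Rh110 substrate | schedule = 30 min plus 50 min, RT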
M18AAP inhibitor – PfM18AAP enzyme inhibition. recombinant PfM18AAP, H-Glu-NHMec fluorogenic cleavage. inhibition, % at 7.35 µM. 290,000 tested, 1.2% active. AID 1822;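 active = inhibition above the campaign mean inhibition over all tested compounds plus 3 SD, cut at about 28% in these data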
ZTA counter – blocks Epstein-Barr virus ZTA, an EBNA-1 counter-screen; P03206; ZTA-DNA binding, fluorescence polarization; inhibition, % at 11 µM; 320,000 tested, 0.15% active; AID 2234; in the data active = inhibition above about 33%
PfG6PD inh – PfG6PD (Plasmodium falciparum) enzyme inhibition; PfGluPho enzyme, NADPH resazurin-diaphorase fluorescence; inhibition, % at 20 µM; 350,000 tested, 0.78% active; AID 504690;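 active = inhibition reaching at least a set limit at 20 µM in the primary screen, cut at about 59% in these data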
Apaf-1 inh conf2 – confirmation of Apaf-1 inhibitors; shares compounds with Apaf1 inhib; reconstituted apoptosome, caspase-3 DEVD-Rh110 fluorescence; inhibition, % at 20 µM; 1,800 tested, 25% active; AID 504614;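 active = mean inhibition of at least 40% at 20 µM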
Rh110 quench – counter-screen for Apaf-1 inhibitors: fluorescence interference. shares compounds with Apaf1 inhib. Rh110 fluorescence interference, quenched caspase reaction. activation (fluorescence interference), % at 20 µM. 1,800 tested, under 10 active;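 active = signal rise of 40% or more at 20 µM, treated as a fluorescence artifact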
Apaf1 inh interf – counter-screen for Apaf-1 inhibitors: fluorescence interference, dose response; shares compounds with Apaf1 inhib; fluorescence interference counterscreen, Apaf-1 assay format; IC50, µM; 460 tested, under 10 active; AID 588538; call rule not given here
Each line names hits and unclear results; the compound was inactive in the other large screens (follow-up assays come after a bar, where shown). This is a sample that favours compounds with a hit; in the whole collection about 2.9% have one here.

CC(=O)Nc1ccc2nc3ccccc3nc2c1	Apaf1 inhib 50 | Apaf-1 inh conf2 inactive | Rh110 quench inactive
O=C(O)CCC(=O)Nc1ccccc1C(=O)NCCc1ccccc1	none
COc1ccc(S(=O)(=O)NCC(c2ccc3c(c2)OCO3)N2CCN(c3ccccc3)CC2)cc1 (stereo unspecified)	none (no result: M18AAP inhibitor)
CC(C)[C@H](NC(=O)N1CCC(Cc2ccccc2)CC1)C(=O)O	Apaf1 inhib 42 | Apaf-1 inh conf2 inactive | Rh110 quench inactive
Clc1ccc(C2[C@H]3CN(Cc4ccc(-c5ccccc5)cc4)[C@H](c4ccccc4)C34CC2(c2cccnc2)C4)cn1 (stereo partly specified)	none (no result: EBNA-1 inhibitor, M18AAP inhibitor, ZTA counter, PfG6PD inh)
FC(F)(F)c1ccc(CN2C[C@@H]3C(c4ccc(Cl)nc4)C4(c5cccnc5)CC3(C4)[C@H]2c2ccccc2)cc1 (stereo partly specified)	Apaf1 inhib 42.0 (no result: M18AAP inhibitor) | Apaf-1 inh conf2 inactive | Rh110 quench inactive
COc1cc2c(cc1OC)-c1cc3ccc4c(c3c[n+]1CC2)OCO4	Apaf1 inhib 73.4 | Apaf-1 inh conf2 inactive | Rh110 quench inactive
O=C(O)CC1S/C(=N/N=C/c2ccc(-c3ccccc3[N+](=O)[O-])o2)NC1=O (stereo unspecified)	Apaf1 inhib 73.0 | Apaf-1 inh conf2 inactive | Rh110 quench inactive
CCC(=O)N(CCc1ccccc1C)Cc1cc2cc3c(cc2[nH]c1=O)OCO3	Apaf1 inhib 40.6 | Apaf-1 inh conf2 inactive | Rh110 quench inactive
COc1ccc(C(=O)CC(Nc2ccc([N+](=O)[O-])cc2)c2ccc(OC)cc2)cc1 (stereo unspecified)	none
COC(=O)[C@H](C)NC(=O)N1CCC(Cc2ccccc2)CC1	none
CCN1CCN(c2ccc(S(=O)(=O)N3CCCCC3)cc2NC(=O)COc2ccc(Cl)c(C)c2)CC1	Apaf1 inhib 44.7 | Apaf-1 inh conf2 inactive | Rh110 quench inactive
CCOC(=O)c1c(C)[nH]c(C(=O)OCC(=O)N(CC(C)C)C2CCS(=O)(=O)C2)c1C (stereo unspecified)	none (no result: EBNA-1 inhibitor, M18AAP inhibitor)
CC(=O)NC(CC(C)C)C(=O)NC(CO)C(=O)NC(CCC(=O)O)C(=O)NC(C)C(=O)NC(CC(C)C)C(N)=O (stereo unspecified)	none (no result: M18AAP inhibitor)
COC(=O)c1ccn(CSc2cc(Cl)ccc2Cl)n1	none (no result: EBNA-1 inhibitor, M18AAP inhibitor)
CCC1Nc2ncnc(N3CCN(c4ccccc4)CC3)c2N(Cc2ccccc2)C1=O (stereo unspecified)	Apaf1 inhib 60.3 (no result: EBNA-1 inhibitor, M18AAP inhibitor, ZTA counter) | Apaf-1 inh conf2 inactive | Rh110 quench inactive
Nc1nnc(SCC(=O)Nc2ccc(N3CCOCC3)c(Cl)c2)s1	none
O=C(NC1(O)C(=O)c2ccccc2C1=O)c1ccccc1	Apaf1 inhib 94 | Apaf-1 inh conf2 96 | Rh110 quench inactive | Apaf1 inh interf inactive
O=C(CCCOc1ccccc1)Nc1ccc2c(c1)OCCO2	none
Cc1ccc(/C=C/C(=O)N2CCC(Cc3ccccc3)CC2)cc1	none
CCOC(=O)CNCCC(=O)c1ccc(Br)cc1	Apaf1 inhib 58 | Apaf-1 inh conf2 inactive | Rh110 quench inactive
Cc1ccc(C(=O)COC(=O)CNC(=O)COc2ccccc2C)cc1C	none
Cc1ccc(-c2nn3c(C)nnc3c3ccccc23)cc1S(=O)(=O)NC(C)c1ccccc1 (stereo unspecified)	Apaf1 inhib 56.6 | Apaf-1 inh conf2 61.5 | Rh110 quench inactive | Apaf1 inh interf inactive
CC(=O)c1ccc(NC(=O)CC2Nc3cccc4cccc(c34)NC2=O)cc1 (stereo unspecified)	Apaf1 inhib 88.7, M18AAP inhibitor 28.6 | Apaf-1 inh conf2 inactive | Rh110 quench inactive
Cc1ccsc1C(=O)NCCc1c[nH]c2ccccc12	none
O=C(O)/C=C/C(=O)c1ccc2c(c1)CCc1ccccc1-2	none (no result: M18AAP inhibitor)
O=C(CN1C(=O)S/C(=C\C=C\c2ccccc2)C1=O)N1CCOCC1	none
O=C(NC1(O)C(=O)c2ccccc2C1=O)c1c(Cl)cccc1Cl	Apaf1 inhib 96 | Apaf-1 inh conf2 97 | Rh110 quench inactive | Apaf1 inh interf inactive

High-throughput results: PubChem, several laboratories
